From PubChem
TRPC6 activator – mouse TRPC6 channel activators, primary screen, cell-based, HEK293, membrane potential dye; Short transient receptor potential channel 6 (Mus musculus), Q61143; HEK293-TRPC6 membrane potential dye fluorescence; active compounds read high; B-score at 10 µM; actives 0.13% (n = 310,000); AID 2550, 2010;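 active = B-score of the integrated fluorescence ratio above library mean plus 3 SD, and starting fluorescence ratio within library mean plus 5 SD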;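 note: higher score means more depolarization so channel activation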
TRPC6 inhibitor – mouse TRPC6 channel inhibitors, primary screen, cell-based, HEK293, membrane potential dye; ACh-evoked depolarization; active compounds read low; B-score at 10 µM; actives 1.1% (n = 310,000); AID 2553, 2010;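 active = B-score under library mean minus 3 SD, initial fluorescence not abnormally high, positive integrated signal ratio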;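 note: B-score derived from integrated fluorescence ratio over the kinetic read; more negative B-score means stronger inhibition of depolarization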
TRPC4 potent – positive allosteric modulators of TRPC4, primary screen, cell-based, mouse TRPC4beta, HEK293 mu-opioid, Fluo-4 calcium; DAMGO EC20, Fluo-4 Ca2+ flux; active compounds read high; B-score at 10 µM; actives 0.42% (n = 310,000); AID 2227, 2009;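 active = B-score of calcium response area above 5 SD of library B-scores, with initial fluorescence ratio within 5 SD of library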
TRPC4 act – activators of mouse TRPC4 channel, primary screen, Fluo4 calcium, HEK293 TRPC4beta/mu-opioid cells; Fluo4 calcium fluorescence; active compounds read high; B-score at 10 µM; actives 0.49% (n = 310,000); AID 2237, 2010;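 active = B-score above 5 SD of library B-scores, and initial fluorescence ratio not above library mean plus 5 SD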;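 note: positive B-score marks a calcium rise read as TRPC4 activation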
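Material: TRPC4beta and mu-opioid receptor HEK293 stable cells | Incubation: 45 min room-temperature Fluo4 loading, 110 s read | Detection: Kinetic Fluo4 calcium fluorescence | Measure: Integrated baseline-normalised fluorescence ratio, converted to per-well B score | Benchmarks: Low control buffer alone, high control maximal DAMGO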
TRPC4 inh – inhibitors of mouse TRPC4 channel, primary screen, Fluo4 calcium, HEK293 TRPC4beta/mu-opioid cells. Short transient receptor potential channel 4 (Mus musculus), Q9QUQ5. B-score at 10 µM. actives 0.39% (n = 300,000). DAMGO-evoked Fluo4 calcium flux; active compounds read low;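 active = B-score over 3 SD under the library average, no early fluorescence shift, positive overall ratio signal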
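Assay system: TRPC4beta/mu-opioid receptor HEK293 cell line; compound dosing: single concentration per test compound; detection: Fluo4 Ca2+ flux fluorescence; evaluation: per-well B score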
Hits are given with their value. Compounds with a hit are over-represented: about 2.3% of the library has one in this group of screens.

For CCCCCCCCCCn1c2c(c(=N)c3c1CCC3)CCC2 the results were TRPC6 activator inactive, TRPC6 inhibitor -5, TRPC4 potent inactive, TRPC4 act 52 and TRPC4 inh inactive.
Screening Cc1cccc(Cc2c(C)nc3c(C(=O)NCc4ccco4)cnn3c2C)c1 returned TRPC6 activator inactive, TRPC6 inhibitor inactive, TRPC4 potent 97, TRPC4 act inactive and TRPC4 inh inactive.
O=C(CCCCn1c(=O)c2ccccc2n(Cc2ccccc2F)c1=O)NC1CCN(Cc2ccccc2)CC1 was read as TRPC6 activator inactive, TRPC6 inhibitor inactive, TRPC4 potent 12, TRPC4 act inactive and TRPC4 inh inactive.
CCCn1cc(C(=O)OCC)c(=O)c2cc(F)c(F)cc21 was read as TRPC6 activator inactive, TRPC6 inhibitor inactive, TRPC4 potent inactive, TRPC4 act inactive and TRPC4 inh inactive.
`O=C1S/C(=C\c2ccc(N3CCOCC3)o2)C(=O)N1c1ccccc1` gave TRPC6 activator inactive, TRPC6 inhibitor inactive, TRPC4 potent inactive, TRPC4 act inactive and TRPC4 inh inactive.
For Cc1cc(C)cc(NC(=O)Cn2nnc(C(=O)NCc3ccc(F)cc3)c2N)c1 the results were TRPC6 activator inactive, TRPC6 inhibitor inactive, TRPC4 potent inactive, TRPC4 act inactive and TRPC4 inh inactive.
For O=C(O)c1cccc2c3c([nH]c12)CCCC3 the results were TRPC6 activator inactive, TRPC6 inhibitor inactive, TRPC4 potent inactive, TRPC4 act inactive and TRPC4 inh inactive.
Cc1ccc(SCCN)cc1C was read as TRPC6 activator inactive, TRPC6 inhibitor inactive, TRPC4 potent inactive, TRPC4 act 83 and TRPC4 inh inactive.
For COCCCNC(=O)c1ccc2c(c1)OCO2 the results were TRPC6 activator inactive, TRPC6 inhibitor inactive, TRPC4 potent inactive, TRPC4 act inactive and TRPC4 inh inactive.
CN1CCN(C2Cc3ccccc3Sc3cc(C(F)(F)F)ccc32)CC1 (stereo not drawn) was read as TRPC6 activator inactive, TRPC6 inhibitor inactive, TRPC4 potent inactive, TRPC4 act inactive and TRPC4 inh inactive.
O=C(Nc1nnc(-c2ccc3c(c2)CCCC3)o1)c1ccccc1 was read as TRPC6 activator inactive, TRPC6 inhibitor inactive, TRPC4 potent inactive, TRPC4 act 66 and TRPC4 inh inactive.
Screening CCCn1c(NCc2ccc(C)o2)nc2ccccc21 returned TRPC6 activator inactive, TRPC6 inhibitor inactive, TRPC4 potent inactive, TRPC4 act inactive and TRPC4 inh -6.
Screening Cc1cccn2c(=O)c(/C=C(\C#N)C(N)=O)c(N3CCN(c4ccccc4)CC3)nc12 returned TRPC6 activator inactive, TRPC6 inhibitor inactive, TRPC4 potent 12, TRPC4 act inactive and TRPC4 inh inactive.
Screening CCCCN(C)CCCNC(=O)c1ccc2c(c1)NC(=O)C(N1CCOCC1)S2 (stereo not drawn) returned TRPC6 activator inactive, TRPC6 inhibitor inactive, TRPC4 potent 12, TRPC4 act inactive and TRPC4 inh inactive.
`COc1nc(Nc2cccc(F)c2)nc(OC)n1` gave TRPC6 activator inactive, TRPC6 inhibitor inactive, TRPC4 potent inactive, TRPC4 act inactive and TRPC4 inh inactive.
O=C(c1cccs1)c1no[n+]([O-])c1C(=O)c1cccs1 was read as TRPC6 activator inactive, TRPC6 inhibitor inactive, TRPC4 potent inactive, TRPC4 act 54 and TRPC4 inh inactive.
For NNc1nc(-c2ccccc2Cl)nc2sc3c(c12)CCCC3 the results were TRPC6 activator inactive, TRPC6 inhibitor inactive, TRPC4 potent 12, TRPC4 act inactive and TRPC4 inh inactive.
Screening Cc1ccc(NC(=O)CCCn2nc(C)c3c(C)n(-c4ccccc4)nc3c2=O)c(Cl)c1 returned TRPC6 activator inactive, TRPC6 inhibitor inactive, TRPC4 potent inactive, TRPC4 act inactive and TRPC4 inh inactive.
`Cc1cnc(NC(=O)CSC(=S)N2CCOCC2)s1` gave TRPC6 activator inactive, TRPC6 inhibitor inactive, TRPC4 potent inactive, TRPC4 act inactive and TRPC4 inh inactive.
